Data taken from ChEMBL document CHEMBL3044653, “Synthesis and herbicidal activity of 2-(substituted phenoxyacetoxy)alkyl-5,5-dimethyl-1,3,2-dioxaphosphinan-2-one” (J Agric Food Chem, 2012).

How the values were obtained:
Digitaria sanguinalis [1] = test: Post-emergence herbicidal activity against Digitaria sanguinalis (hairy crabgrass) assessed as inhibition at 37.5 g/hectare treated at one-leaf stage by green house assay; assay type: functional
How it was run: (§1)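 Monocot weeds were sprayed postemergence in the greenhouse at the one-leaf stage with diluted formulation solutions. Primary dose was 150 g ai/ha, with follow-up doses of 75 and 37.5 g ai/ha for selected compounds. Activity is scored as percent herbicidal damage compared with an untreated control.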

Gossypium hirsutum = test: Toxicity in Gossypium hirsutum (cotton) plant assessed as inhibition at 150 g/hectare; assay type: organism-based; settings: in vivo
How it was run: (§2)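 For crop selectivity, conventional crop varieties were planted in 12 cm diameter plots and given a postemergence treatment at 150 g ai/ha. Injury was scored as percent inhibition, with 0–10% classed as safe to the crop.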

Amaranthus retroflexus [2] = test: Post-emergence herbicidal activity against Amaranthus retroflexus assessed as inhibition at 150 g/hectare by green house assay; assay type: functional
[3] = test system: Brassica rapa subsp. oleifera; test: Post-emergence herbicidal activity against Brassica rapa subsp. oleifera assessed as inhibition at 150 g/hectare by green house assay; assay type: functional
[4] = test system: Brassica rapa subsp. chinensis; test: Post-emergence herbicidal activity against Brassica rapa subsp. chinensis assessed as inhibition at 75 g/hectare by green house assay; assay type: functional
Eclipta prostrata [5] = test: Post-emergence herbicidal activity against Eclipta prostrata assessed as inhibition at 150 g/hectare treated at two-leaf stage by green house assay; assay type: functional
How it was run: (§3)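 Greenhouse postemergence spray of diluted formulation solutions onto broadleaf weeds at the two-leaf stage. Primary screen at 150 g ai/ha, with selected compounds retested at 75 and 37.5 g ai/ha. Abutilon was tested at 150 g ai/ha only. Read-out is percent herbicidal damage relative to an untreated control.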

Eclipta prostrata [6] = test: Post-emergence herbicidal activity against Eclipta prostrata assessed as inhibition at 75 g/hectare treated at two-leaf stage by green house assay; assay type: functional; how it was run: as §3
Brassica juncea [7] = test: Post-emergence herbicidal activity against Brassica juncea assessed as inhibition at 150 g/hectare treated at two-leaf stage by green house assay; assay type: functional; how it was run: as §3
Echinochloa crus-galli [8] = test: Post-emergence herbicidal activity against Echinochloa crus-galli (barnyard grass) assessed as inhibition at 75 g/hectare treated at one-leaf stage by green house assay; assay type: functional; how it was run: as §1
Glycine max = test: Toxicity in Glycine max (soybean) plant assessed as inhibition at 150 g/hectare; assay type: organism-based; settings: in vivo; how it was run: as §2
Digitaria sanguinalis [9] = test: Post-emergence herbicidal activity against Digitaria sanguinalis (hairy crabgrass) assessed as inhibition at 75 g/hectare treated at one-leaf stage by green house assay; assay type: functional; how it was run: as §1
Echinochloa crus-galli [10] = test: Post-emergence herbicidal activity against Echinochloa crus-galli (barnyard grass) assessed as inhibition at 37.5 g/hectare treated at one-leaf stage by green house assay; assay type: functional; how it was run: as §1
Oryza sativa = test: Toxicity in Oryza sativa (rice) plant assessed as inhibition at 150 g/hectare; assay type: organism-based; settings: in vivo; how it was run: as §2
Echinochloa crus-galli [11] = test: Post-emergence herbicidal activity against Echinochloa crus-galli (barnyard grass) assessed as inhibition at 150 g/hectare treated at one-leaf stage by green house assay; assay type: functional; how it was run: as §1
Amaranthus retroflexus [12] = test: Post-emergence herbicidal activity against Amaranthus retroflexus assessed as inhibition at 75 g/hectare by green house assay; assay type: functional
Chenopodium album [13] = test: Post-emergence herbicidal activity against Chenopodium album assessed as inhibition at 75 g/hectare by green house assay; assay type: functional
Ammannia baccifera [14] = test: Post-emergence herbicidal activity against Ammannia baccifera assessed as inhibition at 150 g/hectare by green house assay; assay type: functional
Radish [15] = test: Post-emergence herbicidal activity against Raphanus sativus (radish) assessed as inhibition at 150 g/hectare by green house assay; assay type: functional
[16] = test system: Brassica rapa subsp. oleifera; test: Post-emergence herbicidal activity against Brassica rapa subsp. oleifera assessed as inhibition at 75 g/hectare by green house assay; assay type: functional
Abutilon theophrasti = test: Post-emergence herbicidal activity against Abutilon theophrasti (velvetleaf) assessed as inhibition at 150 g/hectare treated at two-leaf stage by green house assay; assay type: functional; how it was run: as §3
Chenopodium album [17] = test: Post-emergence herbicidal activity against Chenopodium album assessed as inhibition at 150 g/hectare by green house assay; assay type: functional
Brassica juncea [18] = test: Post-emergence herbicidal activity against Brassica juncea assessed as inhibition at 75 g/hectare by green house assay; assay type: functional
Setaria viridis [19] = test: Post-emergence herbicidal activity against Setaria viridis (green foxtail) assessed as inhibition at 150 g/hectare treated at one-leaf stage by green house assay; assay type: functional; how it was run: as §1
Brassica napus = test: Toxicity in Brassica napus (oilseed rape) assessed as inhibition at 150 g/hectare; assay type: functional; how it was run: as §2
Ammannia baccifera [20] = test: Post-emergence herbicidal activity against Ammannia baccifera assessed as inhibition at 75 g/hectare by green house assay; assay type: functional
Setaria viridis [21] = test: Post-emergence herbicidal activity against Setaria viridis (green foxtail) assessed as inhibition at 75 g/hectare treated at one-leaf stage by green house assay; assay type: functional; how it was run: as §1
Ipomoea nil [22] = test: Post-emergence herbicidal activity against Ipomoea nil (Japanese morning glory) assessed as inhibition at 75 g/hectare by green house assay; assay type: functional
Amaranthus retroflexus [23] = test: Post-emergence herbicidal activity against Amaranthus retroflexus assessed as inhibition at 150 g/hectare treated at two-leaf stage by green house assay; assay type: functional; how it was run: as §3
Radish [24] = test: Post-emergence herbicidal activity against Raphanus sativus (radish) assessed as inhibition at 75 g/hectare by green house assay; assay type: functional
Eclipta prostrata [25] = test: Post-emergence herbicidal activity against Eclipta prostrata assessed as inhibition at 37.5 g/hectare treated at two-leaf stage by green house assay; assay type: functional; how it was run: as §3
[26] = test system: Brassica rapa subsp. chinensis; test: Post-emergence herbicidal activity against Brassica rapa subsp. chinensis assessed as inhibition at 150 g/hectare by green house assay; assay type: functional
Pontederia vaginalis [27] = test: Post-emergence herbicidal activity against Monochoria vaginalis assessed as inhibition at 75 g/hectare by green house assay; assay type: functional
Pontederia vaginalis [28] = test: Post-emergence herbicidal activity against Monochoria vaginalis assessed as inhibition at 150 g/hectare by green house assay; assay type: functional
Brassica oleracea [29] = test: Post-emergence herbicidal activity against Brassica oleracea assessed as inhibition at 75 g/hectare by green house assay; assay type: functional
Brassica oleracea [30] = test: Post-emergence herbicidal activity against Brassica oleracea assessed as inhibition at 150 g/hectare by green house assay; assay type: functional
Digitaria sanguinalis [31] = test: Post-emergence herbicidal activity against Digitaria sanguinalis (hairy crabgrass) assessed as inhibition at 150 g/hectare treated at one-leaf stage by green house assay; assay type: functional; how it was run: as §1
Brassica juncea [32] = test: Post-emergence herbicidal activity against Brassica juncea assessed as inhibition at 37.5 g/hectare treated at two-leaf stage by green house assay; assay type: functional; how it was run: as §3
Amaranthus retroflexus [33] = test: Post-emergence herbicidal activity against Amaranthus retroflexus assessed as inhibition at 75 g/hectare treated at two-leaf stage by green house assay; assay type: functional; how it was run: as §3
Zea mays = test: Toxicity in Zea mays (maize) plant assessed as inhibition at 150 g/hectare; assay type: organism-based; settings: in vivo; how it was run: as §2
Ipomoea nil [34] = test: Post-emergence herbicidal activity against Ipomoea nil (Japanese morning glory) assessed as inhibition at 150 g/hectare by green house assay; assay type: functional
Brassica juncea [35] = test: Post-emergence herbicidal activity against Brassica juncea assessed as inhibition at 75 g/hectare treated at two-leaf stage by green house assay; assay type: functional; how it was run: as §3
Triticum aestivum = test: Toxicity in Triticum aestivum (wheat) plant assessed as inhibition at 150 g/hectare; assay type: organism-based; settings: in vivo; how it was run: as §2
Brassica juncea [36] = test: Post-emergence herbicidal activity against Brassica juncea assessed as inhibition at 150 g/hectare by green house assay; assay type: functional
Setaria viridis [37] = test: Post-emergence herbicidal activity against Setaria viridis (green foxtail) assessed as inhibition at 37.5 g/hectare treated at one-leaf stage by green house assay; assay type: functional; how it was run: as §1
Amaranthus retroflexus [38] = test: Post-emergence herbicidal activity against Amaranthus retroflexus assessed as inhibition at 37.5 g/hectare treated at two-leaf stage by green house assay; assay type: functional; how it was run: as §3

Question: Which results are given for `CC(OC(=O)COc1ccc(Cl)cc1Cl)P1(=O)OCC(C)(C)CO1` (stereo not given)?
Answer: inhibition at 37.5 g/ha (Digitaria sanguinalis [1]): 0%; inhibition (INH) (Gossypium hirsutum): 30%; inhibition at 150 g/ha (Amaranthus retroflexus [2]): 95%; inhibition at 150 g/ha [3]: 100%; inhibition at 75 g/ha [4]: 80%; inhibition at 150 g/ha (Eclipta prostrata [5]): 85%; inhibition at 75 g/ha (Eclipta prostrata [6]): 70%; inhibition at 150 g/ha (Brassica juncea [7]): 95%; inhibition at 75 g/ha (Echinochloa crus-galli [8]): 0%; inhibition (INH) (Glycine max): 30%; inhibition at 75 g/ha (Digitaria sanguinalis [9]): 0%; inhibition at 37.5 g/ha (Echinochloa crus-galli [10]): 0%; inhibition (INH) (Oryza sativa): 10%; inhibition at 150 g/ha (Echinochloa crus-galli [11]): 30%; inhibition at 75 g/ha (Amaranthus retroflexus [12]): 75%; inhibition at 75 g/ha (Chenopodium album [13]): 80%; inhibition at 150 g/ha (Ammannia baccifera [14]): 100%; inhibition at 150 g/ha (Radish [15]): 95%; inhibition at 75 g/ha [16]: 90%; inhibition at 150 g/ha (Abutilon theophrasti): 95%; inhibition at 150 g/ha (Chenopodium album [17]): 85%; inhibition at 75 g/ha (Brassica juncea [18]): 95%; inhibition at 150 g/ha (Setaria viridis [19]): 30%; inhibition at 150 g/ha (Brassica napus): 40%; inhibition at 75 g/ha (Ammannia baccifera [20]): 100%; inhibition at 75 g/ha (Setaria viridis [21]): 0%; inhibition at 75 g/ha (Ipomoea nil [22]): 100%; inhibition at 150 g/ha (Amaranthus retroflexus [23]): 95%; inhibition at 75 g/ha (Radish [24]): 90%; inhibition at 37.5 g/ha (Eclipta prostrata [25]): 50%; inhibition at 150 g/ha [26]: 85%; inhibition at 75 g/ha (Pontederia vaginalis [27]): 100%; inhibition at 150 g/ha (Pontederia vaginalis [28]): 100%; inhibition at 75 g/ha (Brassica oleracea [29]): 80%; inhibition at 150 g/ha (Brassica oleracea [30]): 90%; inhibition at 150 g/ha (Digitaria sanguinalis [31]): 30%; inhibition at 37.5 g/ha (Brassica juncea [32]): 90%; inhibition at 75 g/ha (Amaranthus retroflexus [33]): 75%; inhibition (INH) (Zea mays): 0%; inhibition at 150 g/ha (Ipomoea nil [34]): 100%; inhibition at 75 g/ha (Brassica juncea [35]): 95%; inhibition (INH) (Triticum aestivum): 0%; inhibition at 150 g/ha (Brassica juncea [36]): 95%; inhibition at 37.5 g/ha (Setaria viridis [37]): 0%; inhibition at 37.5 g/ha (Amaranthus retroflexus [38]): 70%
